Activity calls are given as the source filed them.
How the values were obtained:
Assay type in all cases: functional, cell-based
[1] = tested on: MOLT-3; assay: Induction of apoptosis in human MOLT3 cells after 24 hrs by fluorescence microscopy
Procedure, shortened: (§1)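 Cells exposed 24 h to DMSO vehicle or test agent at 10–75 µM. Stained with acridine orange; apoptosis scored morphologically by fluorescence microscopy, over 600 cells analyzed. % apoptosis = apoptotic cells / total cells counted × 100. Mean and SD of three determinations. Comparison with vehicle by Student's t-test (MOLT3) or Tukey HSD (U937).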

[2] = tested on: U-937; assay: Reduction in viability of human U937 at 75 uM after 24 hrs by MTS assay
Procedure, shortened: (§2)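 MTS colorimetric assay: 2 × 10⁴ cells in 100 µL RPMI-1640 with 5% FBS, 2 mM L-glutamine and penicillin–streptomycin, with compound or DMSO vehicle for 24 h. MTS reagent then added for 4 h and absorbance read at 490 nm. Mean and SD of three determinations. Comparison with vehicle by Student's t-test.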

[3] = tested on: MOLT-3; assay: Reduction in viability of human MOLT3 cells at 75 uM after 24 hrs by MTS assay; procedure, shortened: as §2
[4] = tested on: U-937; assay: Stimulation of growth of human U937 cells at 25 to 50 uM after 24 hrs
[5] = tested on: MOLT-3; assay: Induction of apoptosis in human MOLT3 cells at 10 uM after 24 hrs by fluorescence microscopy; procedure, shortened: as §1
[6] = tested on: U-937; assay: Induction of apoptosis in human U937 cells after 24 hrs by fluorescence microscopy; procedure, shortened: as §1
[7] = tested on: U-937; assay: Induction of apoptosis in human U937 cells at 10 uM after 24 hrs by fluorescence microscopy; procedure, shortened: as §1
[8] = tested on: MOLT-3; assay: Stimulation of growth of human MOLT3 cells at 25 to 50 uM after 24 hrs

Measured: Activity

C=C(CO[C@@H]1O[C@H](COC(C)=O)[C@@H](OC(C)=O)[C@H](OC(C)=O)[C@H]1OC(C)=O)[S+]([O-])c1cccc([S+]([O-])C(=C)CO[C@@H]2O[C@H](COC(C)=O)[C@@H](OC(C)=O)[C@H](OC(C)=O)[C@H]2OC(C)=O)c1 (stereo partly drawn)
inactive: [5] | [7]
active: [1] Dose-dependent effect | [2] | [3] | [4] | [6] Dose-dependent effect | [8]

Reference: ChEMBL document CHEMBL1152736, “Synthesis and biological testing of thioalkane- and thioarene-spaced bis-beta-D-glucopyranosides” (Bioorg Med Chem, 2009)
